# Data from ChEMBL document CHEMBL1121744, “Synthesis and antihypertensive activity of a series of 8-substituted 1-oxa-3,8-diazaspiro[4.5]decan-2-ones” (J Med Chem, 1981).
# Calls of active or inactive are those of the source. The calls are words filed in the database; no cut-off is given here.
# Assays:
# Canis familiaris [1] = assay: Percent inhibition of the pressor responses to 0.75 ug/kg iv norepinephrine in pentobarbital-anesthetized dogs for a dose of 0.316 mg/kg; type: functional; conditions: Canis lupus familiaris
# Procedure, shortened: (§1)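 Pentobarbital-anesthetized dogs (35 mg/kg iv) with femoral arterial pressure recording. Epinephrine (1 μg/kg), norepinephrine (0.75 μg/kg) and phenylephrine (7.5 μg/kg) iv challenges were given about every 10 min before and after rising iv test doses, which were spaced 90 min apart. Value is % inhibition of the pressor response.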
# Canis familiaris [2] = assay: Change in mean arterial pressure in anesthetized dogs for a dose of 0.1 mg/kg; type: functional, Canis lupus familiaris, Artery
# Procedure, shortened: (§2)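 Dogs anesthetized with sodium pentobarbital (35 mg/kg iv), femoral artery cannulated for pressure, ECG-triggered heart rate, femoral vein for dosing. Rising iv doses were given 90 min apart, and each dose is the full dose, not cumulative. Value is the maximal mean arterial pressure change 10–15 min after each dose, two dogs per compound, ±3 mmHg. Saline served as control.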
# Canis familiaris [3] = assay: Change in mean arterial pressure in anesthetized dogs for a dose of 0.316 mg/kg; type: functional, Canis lupus familiaris, Artery; procedure, shortened: as §2
# Rattus norvegicus [4] = assay: The antihypertensive activity as percentage fall in systolic blood pressure in spontaneously hypertensive rats after a period of 4 hr for a dose of 25 mg/kg po; NS=Not significant; type: functional, organism-based; design: dose 25 mg/kg; conditions: Artery
# Procedure, shortened: (§3)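 Male Okamoto-Aoki SHR, trained, in groups of four matched for mean systolic pressure; one group per run received water vehicle. Oral dosing in water (0.1 mL per 10 g) on two consecutive mornings. After the day-2 dose, rats were restrained at 30.0 ± 1.0 °C. Systolic pressure was read by tail cuff (inflated to 300 mmHg, first pulse) at 1–4 h. % fall is versus the untreated control group, by 1-tail t test (p ≤ 0.05).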
# Canis familiaris [5] = assay: Change in mean arterial pressure in anesthetized dogs for a dose of 0.01 mg/kg; type: functional, Canis lupus familiaris, Artery; procedure, shortened: as §2
# Canis familiaris [6] = assay: Percent inhibition of the pressor responses to 7.5 ug/kg iv phenylephrine in pentobarbital-anesthetized dogs for a dose of 0.1 mg/kg; type: functional; conditions: Canis lupus familiaris; procedure, shortened: as §1
# Canis familiaris [7] = assay: Change in mean arterial pressure in anesthetized dogs for a dose of 1 mg/kg; type: functional, Canis lupus familiaris, Artery; procedure, shortened: as §2
# Canis familiaris [8] = assay: Percent inhibition of the pressor responses to 1 ug/kg iv Epinephrine in pentobarbital-anesthetized dogs for a dose of 1 mg/kg; type: functional; conditions: Canis lupus familiaris; procedure, shortened: as §1
# Rattus norvegicus [9] = assay: The antihypertensive activity as percentage fall in systolic blood pressure in spontaneously hypertensive rats after a period of 2 hr for a dose of 25 mg/kg po; NS=Not significant; type: functional, organism-based; design: dose 25 mg/kg; conditions: Artery; procedure, shortened: as §3
# [10] = biological target: T1, Adrenergic receptor alpha-1 (Rattus norvegicus, UniProt P15823+P23944+P43140); assay: Antagonistic potency of compound for Alpha-1 adrenergic receptor; type: functional
# T1 sequence (P15823 whole entry): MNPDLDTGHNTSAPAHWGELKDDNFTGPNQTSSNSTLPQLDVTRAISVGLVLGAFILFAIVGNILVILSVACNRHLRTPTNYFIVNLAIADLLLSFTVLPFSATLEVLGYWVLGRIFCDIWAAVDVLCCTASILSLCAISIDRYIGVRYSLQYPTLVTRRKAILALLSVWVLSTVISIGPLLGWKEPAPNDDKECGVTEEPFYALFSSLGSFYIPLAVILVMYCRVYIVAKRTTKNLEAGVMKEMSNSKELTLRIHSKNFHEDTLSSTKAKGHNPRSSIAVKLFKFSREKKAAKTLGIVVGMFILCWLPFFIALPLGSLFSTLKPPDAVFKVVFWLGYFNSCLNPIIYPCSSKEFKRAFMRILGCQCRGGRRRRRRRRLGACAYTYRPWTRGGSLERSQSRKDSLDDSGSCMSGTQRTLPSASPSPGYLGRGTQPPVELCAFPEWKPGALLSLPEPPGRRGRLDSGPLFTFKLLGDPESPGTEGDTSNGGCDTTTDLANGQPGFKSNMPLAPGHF
# T1 sequence (P23944 whole entry): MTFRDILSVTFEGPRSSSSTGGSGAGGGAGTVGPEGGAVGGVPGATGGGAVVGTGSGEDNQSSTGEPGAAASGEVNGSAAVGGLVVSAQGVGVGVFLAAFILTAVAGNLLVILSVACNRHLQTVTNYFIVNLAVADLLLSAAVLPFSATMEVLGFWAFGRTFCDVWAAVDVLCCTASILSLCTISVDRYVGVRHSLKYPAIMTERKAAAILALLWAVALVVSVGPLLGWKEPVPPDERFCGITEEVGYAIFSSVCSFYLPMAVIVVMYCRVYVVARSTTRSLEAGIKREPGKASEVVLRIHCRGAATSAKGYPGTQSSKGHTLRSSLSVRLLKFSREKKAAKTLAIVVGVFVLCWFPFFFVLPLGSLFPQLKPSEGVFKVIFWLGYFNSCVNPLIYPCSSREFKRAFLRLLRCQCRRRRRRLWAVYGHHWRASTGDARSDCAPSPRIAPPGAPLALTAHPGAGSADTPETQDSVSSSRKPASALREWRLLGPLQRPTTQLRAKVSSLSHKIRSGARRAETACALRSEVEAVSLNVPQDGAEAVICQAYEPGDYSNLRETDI
# T1 sequence (P43140 whole entry): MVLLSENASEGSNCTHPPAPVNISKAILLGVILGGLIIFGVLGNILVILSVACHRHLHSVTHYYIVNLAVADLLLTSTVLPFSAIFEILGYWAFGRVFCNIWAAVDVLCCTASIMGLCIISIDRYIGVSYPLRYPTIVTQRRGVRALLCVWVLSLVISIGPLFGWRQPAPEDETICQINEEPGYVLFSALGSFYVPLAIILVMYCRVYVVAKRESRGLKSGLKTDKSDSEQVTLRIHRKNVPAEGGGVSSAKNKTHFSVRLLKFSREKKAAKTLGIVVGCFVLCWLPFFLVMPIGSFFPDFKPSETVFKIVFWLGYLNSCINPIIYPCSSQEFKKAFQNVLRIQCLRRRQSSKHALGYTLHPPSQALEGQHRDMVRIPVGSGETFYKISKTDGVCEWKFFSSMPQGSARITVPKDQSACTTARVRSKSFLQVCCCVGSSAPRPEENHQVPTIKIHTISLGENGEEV
# Canis familiaris [11] = assay: Percent inhibition of the pressor responses to 7.5 ug/kg iv phenylephrine in pentobarbital-anesthetized dogs for a dose of 10 mg/kg; type: functional; conditions: Canis lupus familiaris; procedure, shortened: as §1
# Rattus norvegicus [12] = assay: The antihypertensive activity as percentage fall in systolic blood pressure in spontaneously hypertensive rats after a period of 2 hr for a dose of 50 mg/kg po
# Rattus norvegicus [13] = assay: The antihypertensive activity as percentage fall in systolic blood pressure in spontaneously hypertensive rats after a period of 1 hr for a dose of […]; type: functional, Artery
# Procedure, shortened: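 Male Okamoto-Aoki SHR, trained, in groups of four matched for systolic pressure, with a concurrent vehicle control group. Oral dosing on two consecutive mornings, in water as solution or suspension at 0.1 mL/10 g. On day 2 rats were restrained at 30.0 ± 1.0 °C. Tail-cuff systolic pressure, four traces per rat, read at each hour. Per cent fall versus control; 1-tail t test, p ≤ 0.05.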
# Rattus norvegicus [14] = assay: The antihypertensive activity as percentage fall in systolic blood pressure in spontaneously hypertensive rats after a period of 4 hr for a dose of 50 mg/kg po
Structure (SMILES),inhibition in vivo at 0.316 mg/kg (Canis familiaris [1]) [%],MAP (Canis familiaris [2]) [mmHg],MAP (Canis familiaris [3]) [mmHg],Decrease in blood pressure (Rattus norvegicus [4]),MAP (Canis familiaris [5]) [mmHg],inhibition in vivo at 0.1 mg/kg (Canis familiaris [6]) [%],MAP (Canis familiaris [7]) [mmHg],inhibition in vivo at 1 mg/kg (Canis familiaris [8]) [%],Decrease in blood pressure (Rattus norvegicus [9]),pA2 [10],inhibition in vivo at 10 mg/kg (Canis familiaris [11]) [%],Decrease in blood pressure (Rattus norvegicus [12]) [%],Decrease in blood pressure (Rattus norvegicus [13]) [%],Decrease in blood pressure (Rattus norvegicus [14]) [%]
CN1CC2(CCN(CC(O)C3COc4ccccc4O3)CC2)OC1=O (centres undefined),41,4,0,inactive,4,0,-13,> 100,inactive,4.5,–,–,–,–
O=C1NCC2(CCN(CCc3c[nH]c4ccccc34)CC2)O1,–,-2,–,–,–,17,-11,> 100,–,5.5,100,10,14,11
